Measurements published in PubChem BioAssay AID504533 (Broad Institute, 2011).
Values joined by “and” are separate entries in the source; they are usually repeats but may differ in a detail not shown here. Equal entries are not always repeated. Results filed as inconclusive are left out. Active and inactive are the calls of the source.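 The calls were made as follows: active = compound whose fitted half-maximal viability-loss concentration is within ten times its top tested dose in every test run; inconclusive = test runs disagree, or a weak flat or poorly fitted curve; inactive = every test run inactive.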

Test system: HMLE_sh_eGFP viability, CellTiter-Glo luminescence, 72 h
Assay: viability loss of control HMLE line – cell-based, HMLE_sh_eGFP, luminescence, powder samples, set 5, counter-screen for breast cancer stem cell project, dose response (AID 504533)
Details: not given
Summary of the method: (§1)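 System: HMLE breast epithelial cells expressing shRNA against eGFP. Buffer or medium: serum-free CSC screening medium. Dosing: 100 nL compound pinned into each well. Times: about 72 h compound exposure at 37 °C. Technique: CellTiter-Glo luminescence, reagent diluted 1:3 in PBS. Measure: cell viability. Benchmarks: DMSO neutral control, 160 µM puromycin positive control.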

| Structure (SMILES) | AC50 |
| --- | --- |
| Cc1csc(NC(=O)c2ccc(CCc3ccccc3)o2)n1 | 9.08 µM |
| Cc1csc(NC(=O)c2ccc(COCc3ccccc3)o2)n1 | 19.6 µM |
| Cc1cccc(OCc2ccc(C(=O)Nc3nc(C)cs3)o2)c1 | 0.656 µM and 4.39 µM |
| Cc1csc(NC(=O)c2ccc(CNc3ccccc3)o2)n1 | 5.09 µM |
| COc1cccc(OCc2ccc(C(=O)Nc3nc(C)cs3)o2)c1 | 2.64 µM |
| CC(C)Cc1ccc(/C=C/C(=O)NC2=NCCS2)cc1 | 3.27 µM |

Test system: not listed separately
Assay: as above
Details: HMLE_sh_eGFP viability, CellTiter-Glo luminescence, 72 h; at 19.5 µM (top of the series)
Summary of the method: as §1

| Structure (SMILES) | activity change, negative = viability loss |
| --- | --- |
| Cc1csc(NC(=O)c2ccc(COc3ccccc3S(C)(=O)=O)o2)n1 | 2.08% (inactive) |
| COCc1ccc(C(=O)Nc2nc(C)cs2)o1 | 15.3% (inactive) |
| Cc1cc(C)c(OCC(=O)N/N=C/c2ccc[nH]2)c(C)c1 | 1.17% (inactive) |
| Cc1csc(NC(=O)c2ccc(CS(=O)(=O)c3ccccc3)o2)n1 | -13.3% (inactive) |
| CC(C)c1ccc(/C=C/C(=O)Nc2nc3ccccc3s2)cc1 | -0.373% (inactive) |
| Cc1cc(Br)ccc1OCC(=O)N/N=C/c1ccc[nH]1 | -25.7% (inactive) |
| N#Cc1ccc(/C=C/C(=O)NC2=NCCS2)cc1 | -10.2% (inactive) |
| N#Cc1cnc(NC(=O)c2ccc(COc3ccccc3)o2)s1 | -1.72% (inactive) |
| Cc1coc(NC(=O)/C=C/c2ccc(C(C)C)cc2)n1 | -6.75% (inactive) |
| CCN(CC)C(=O)c1ccc(COc2ccccc2)o1 | 6.38% (inactive) |
| Cc1csc(NC(=O)c2ccc(COC(C)(C)C)o2)n1 | -4.37% (inactive) |
| C/C(=C\C(=O)NC1=NCCS1)c1ccc(CC(C)C)cc1 | 17.8% (inactive) |
| CC(C)NC(=O)c1ccc(COc2ccccc2)o1 | -2.28% (inactive) |
| O=C(Nc1nncs1)c1ccc(COc2ccccc2)o1 | 3.92% (inactive) |
| Cc1csc(NC(=O)c2ccc(COC(C)C)o2)n1 | -0.134% (inactive) |
| C/C(=C\C(=O)NC1=NCCS1)c1ccc(C)cc1 | -3.46% (inactive) |
| Cn1c(C(=O)NC2=NCCS2)cc2ccccc21 | -5.73% (inactive) |
| CC(C)c1ccc(/C=C/C(=O)N(C)C2=NCCS2)cc1 | 10.1% (inactive) |
| Cc1coc(NC(=O)c2ccc(COc3ccccc3)o2)n1 | 3.69% (inactive) |

Same assay, conditions: HMLE_sh_eGFP viability, CellTiter-Glo luminescence, 72 h; at 30 µM (top of the series)

| Structure (SMILES) | activity change, negative = viability loss |
| --- | --- |
| Cc1ccc2cc(C(=O)NC3=NCCS3)n(C)c2c1 | -4.12% (inactive) |
